PostGolgi yeast = growth inhibition of a yeast mutant, post-Golgi transport screen. post-Golgi transport phenotypic cell assay. inhibition, % at 10 µM. 98,000 tested, 0.9% active. AID 739;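 also: yeast cells grown in 1536-well plates; yeast grown about 18 h at 30C before absorbance read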
tolC growth inh = E. coli tolC mutant growth inhibition | 65,000 tested, 2.2% active | E. coli BW25113 tolC mutant growth, OD615 | growth inhibition, % at 10 µM (by protocol);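 active = growth inhibition at or above a cutoff equal to the mean over every tested compound plus 3 SD, cut at about 60% in these data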;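 also: growth measured after 20 h incubation at 37 °C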
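Assay system: tolC-deleted E. coli BW25113. Medium: kanamycin-containing LB broth (50 µg/mL). Dosing: 10 µM final, single dose. Timing: bacterial growth with compound for 20 h at 37 °C. Detection: A615 absorbance measurement. Read-out basis: growth inhibition in percent.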
PLAP act = human PLAP activation | P05187 | purified PLAP enzyme, luminescent substrate read-out; active compounds read high | activation fold at 20 µM | 96,000 tested, 1.2% active | AID 696; in the data active = activation fold above about 2
Target sequence (P05187 whole entry, looked up): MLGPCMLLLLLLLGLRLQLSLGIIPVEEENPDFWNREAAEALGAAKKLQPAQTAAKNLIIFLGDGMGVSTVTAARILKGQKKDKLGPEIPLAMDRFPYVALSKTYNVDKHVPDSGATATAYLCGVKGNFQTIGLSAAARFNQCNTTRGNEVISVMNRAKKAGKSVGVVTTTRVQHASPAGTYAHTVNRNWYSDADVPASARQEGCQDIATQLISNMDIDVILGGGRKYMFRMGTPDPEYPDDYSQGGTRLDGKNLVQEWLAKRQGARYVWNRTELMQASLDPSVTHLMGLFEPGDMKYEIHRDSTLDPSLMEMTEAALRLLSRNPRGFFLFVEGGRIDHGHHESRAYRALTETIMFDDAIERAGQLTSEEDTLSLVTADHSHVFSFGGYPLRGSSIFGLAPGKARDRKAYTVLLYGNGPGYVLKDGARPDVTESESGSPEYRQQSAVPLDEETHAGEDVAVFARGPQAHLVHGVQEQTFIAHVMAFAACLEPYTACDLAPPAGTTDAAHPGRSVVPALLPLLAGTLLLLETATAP
PostGolgi ctrl = inhibits growth of the yeast control strain; inhibition, % at 10 µM; efflux-deficient yeast background strain, growth absorbance A615, 16 h; 98,000 tested, 5% active
Ecoli WT expand = growth inhibitors of E. coli BW25113 wild type. OD600 absorbance. growth inhibition, % at 100 µM. 98,000 tested, 0.15% active. AID 710;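 active = growth inhibition above about 50% at one test dose, limit read from the data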;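 also: growth measured after 20 h incubation at 37 °C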
Hits are given with their value; . = inactive; / = not tested or not shown. Sampled rows, rich in hits. Any-hit rate of the full collection: about 7.2%. Rule as the data show it, unless noted: active = inhibition above about 30%; inactive = the rest.

SMILES	PostGolgi yeast	tolC growth inh	PLAP act	PostGolgi ctrl	Ecoli WT expand
CC1CCCN(S(=O)(=O)c2ccc(C(=O)Nc3nnc(-c4ccccc4Cl)o3)cc2)C1 (stereo not drawn)	.	100	.	.	.
O=C1CCCN1CC(O)CS(=O)(=O)c1ccc(Cl)cc1 (stereo not drawn)	.	/	.	.	.
Cc1ccc2cc(CCNC(=O)c3ccc(Br)o3)c(=O)[nH]c2c1	.	.	.	101.2	.
c1ccc(CCc2ccccc2-c2nc(-c3cccnc3)no2)cc1	.	72.9	.	.	.
Cc1cccc(-c2noc(CN(C(=O)C(c3ccccc3)c3ccccc3)C(C)C)n2)c1	.	/	.	.	.
CC(C)=CCc1c(O)ccc(C(=O)Cc2ccccc2)c1O	.	/	.	34.0	.
O=C(NCc1ccccc1)N1CCN(c2ccccc2F)CC1	.	.	.	31	.
Cc1n[nH]c(C)c1S(=O)(=O)N1CCCC(C(=O)NCc2cccs2)C1 (stereo not drawn)	.	.	.	.	.
CCOC(=O)C1=C(c2ccccc2)O/C(=C(/C#N)C(F)(F)F)S1	.	/	.	39	.
COC(=O)c1ccccc1NC(=O)CSc1nnc(CNS(=O)(=O)c2ccc(C)cc2)n1C	.	.	.	.	.
CCCCC1CC1C(=O)Nc1ccc(OC)c(OC)c1 (stereo not drawn)	.	.	.	37.3	.
CC1Cc2ccccc2N1C(=O)CSc1nnc(Cc2ccccc2)n1CCc1ccccc1 (stereo not drawn)	.	/	/	.	.
C=CCN1C(=O)N(/C=C/C)c2cccc3cccc1c23	.	.	.	30	.
CCN(C1CCCCC1)S(=O)(=O)c1ccc(S(=O)(=O)N(CC(=O)Nc2ccccc2)C2CC2)cc1	.	/	.	.	.
CCCCS(=O)(=O)C(=C1Nc2ccccc2N1)S(=O)(=O)CCCC	.	.	.	30	.
COc1cc(NC(=O)c2cccc3c2C(=O)N(Cc2cccnc2)C3)cc(OC)c1OC	.	.	.	.	.
CCn1c(SCC(=O)O)nnc1C1CCCCC1	.	.	.	31.2	.
CC(=O)c1c(O)cc(C)n(Nc2nc(C)cc(C)n2)c1=O	.	73	.	.	.
O=C(c1ccccc1Cl)N1N=C(c2ccc(Br)cc2)CC1c1nc2ccccc2[nH]1 (stereo not drawn)	.	/	.	64	.
CCCC(CCC)C(=O)Nc1cccc(C(=O)O)c1	.	/	.	.	.
CCOC(=O)C1CCCN(c2ncnc3c2cnn3-c2ccc(OC)cc2)C1 (stereo not drawn)	.	.	.	.	.
CCCCN(C)C(=O)c1cc2cc3ccc(OC)cc3nc2s1	.	/	.	.	.
CC(C)(C)Nc1nc(SCc2ccccc2)nc(N2CCOCC2)n1	.	.	.	47.0	.
O=C(CSc1oc(-c2ccco2)nc1S(=O)(=O)c1ccccc1)NCC1CCCO1 (stereo not drawn)	/	.	/	/	/
CC1CC(C)CN(c2ncnc3c2cnn3Cc2ccc(Cl)cc2)C1 (stereo not drawn)	.	81	.	51	.
SMILES	PostGolgi yeast	tolC growth inh	PLAP act	PostGolgi ctrl	Ecoli WT expand
CC(/C=N/n1c(C2CCCCC2)n[nH]c1=S)=C\c1ccccc1	.	/	.	44.2	.
CC(C)OC(=O)c1cccnc1SCC(=O)N(C)c1ccccc1	.	/	.	.	.
CCOC(=O)c1c(C)sc2c1N(C(=O)CN(CC)CC)c1cc(Cl)ccc1S2	.	/	.	.	.
CN1C(=O)/C(=C/c2cn(CC(=O)N3CCCCC3)c3ccccc23)c2ccccc21	.	/	.	52	.
CCOc1cc(/C=C2\C(=O)N(c3nc(-c4ccc(Br)cc4)cs3)N=C2c2ccccc2)ccc1O	.	/	.	31.4	.
O=S(=O)(c1cccs1)N1CCN(CC(O)COc2cc(Cl)ccc2Cl)CC1 (stereo not drawn)	.	.	.	32.8	.
CCCc1cc(-c2[nH]ncc2-c2ccc3c(c2)OCCCO3)c(O)cc1OC	.	/	/	39.8	.
CCCC(=O)NC(c1ccco1)c1c(O)ccc2ccccc12 (stereo not drawn)	.	/	.	.	.
COc1cc(Cl)c(C)cc1NC(=O)CSc1nnc(-c2ccccn2)n1Cc1ccco1	.	.	.	40	.
Cc1cc(C)n(-c2nc(NCCC(C)C)c3c4c(sc3n2)COC(C)(C)C4)n1	.	/	2.9	33	.
Cc1ccc(NCC(=O)N/N=C\c2ccc([N+](=O)[O-])o2)cc1	.	/	.	.	.
Cc1ccc2cc(CN(Cc3ccco3)C(=O)c3ccccc3)c(=O)[nH]c2c1C	.	.	.	.	.
COc1ccc(N2CCN(C(c3ccccc3)c3sc4nc(C)nn4c3O)CC2)cc1 (stereo not drawn)	/	.	/	/	/
CCCCN(CC(=O)Nc1c(C)cccc1CC)C(=O)SCC	.	/	.	.	.
O=C(CN1C(=O)C2C3C=CC(C3)C2C1=O)N1CC=C(c2ccccc2)CC1 (stereo not drawn)	.	.	.	31	.
Oc1c(C(Nc2ccccn2)c2ccccn2)ccc2cccnc12 (stereo not drawn)	.	.	/	.	54.0
Nc1c(C(=O)Nc2ccc(F)cc2)sc2nc(-c3ccco3)ccc12	.	.	.	40	.
CCOC(=O)C1=C(CSc2nc(-c3ccccc3)ccc2C#N)OC(N)=C(C#N)C1c1cccnc1 (stereo not drawn)	61	/	.	.	.
CCCn1c(=O)c2ccccc2n2c(SCC(=O)NCc3cccs3)nnc12	.	.	.	40	.
CC1CN(CC(O)COc2ccc(C(C)C)cc2)CC(C)O1 (stereo not drawn)	58.9	.	.	.	.
CN1C(=O)NC(c2ccccc2)C2=C1CN(c1ccc3ccccc3c1)C2=O (stereo not drawn)	.	/	.	.	.
COCCn1c(SCCCC(=O)c2ccc(Br)cc2)nnc1-c1ccncc1	.	/	.	36	.
Clc1ccc(CSc2ncccn2)cc1	.	.	.	.	.
O=C(N1CCN(c2ccccn2)CC1)N1c2ccccc2Sc2ccccc21	.	62	.	85	.
O=c1c2cccc3c2c(nn1CN1CCOCC1)-c1ccccc1-3	41	80	.	.	.
SMILES	PostGolgi yeast	tolC growth inh	PLAP act	PostGolgi ctrl	Ecoli WT expand
CCOc1cc2[nH]c(=O)n(CC3CCC(C(=O)NC(C)CC)CC3)c(=O)c2cc1OCC (stereo not drawn)	/	.	/	/	/
O=C(CSc1nnc(-c2ccccn2)n1Cc1ccco1)c1ccccc1	.	.	.	31	.
Cc1ccc(-c2ccc(/C=N/n3cnnc3)o2)cc1Cl	80	.	.	60	.
COc1ccc(OC)c(N(CC(=O)Nc2ccc(NC(C)=O)cc2)S(C)(=O)=O)c1	.	.	.	31	.
O=C(NCCS(=O)CCNC(=O)C(F)(F)F)C(F)(F)F	.	.	.	.	.
COc1cc2ccccc2cc1C(=O)Nc1ccccc1N1CCN(S(C)(=O)=O)CC1	.	.	.	38	.
O=[N+]([O-])c1cc(C(F)(F)F)ccc1NCCc1c[nH]c2ccc(O)cc12	.	/	.	55.4	.
C=CCn1c(N)c(C(=O)Nc2ccc(C)c(C)c2)c2nc3ccccc3nc21	.	/	.	.	.
CCOC(=O)N1CCN(C(=O)c2cccc(OC)c2OC)CC1	.	.	.	.	.
Cc1cccc(NS(=O)(=O)c2ccc(Br)s2)n1	.	/	.	.	.
O=C(OCC1COc2ccccc2O1)c1c(F)cccc1F (stereo not drawn)	.	.	.	.	.
O=[N+]([O-])c1cccc(-c2ccc(/C=N/NC(=S)Nc3ccccc3)o2)c1	.	/	.	48.2	.

From PubChem
